Assay results taken from ChEMBL document CHEMBL3044618, “Repellent constituents of essential oil of Cymbopogon distans aerial parts against two stored-product insects” (2011).

What was measured:
Format in all cases: functional
[1] = tested on: Liposcelis bostrychophila; assay: Insecticidal activity against adult Liposcelis bostrychophila (booklice) assessed as repellent activity at 26 nL/cm2 after 2 hr
Method in brief: (§1)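 Adult booklice, about 2 weeks old, from dark cultures at 28–30 °C and 70–80% RH on milk powder/active yeast/flour (1:1:1). Half of a 6 cm filter paper received 150 μL of sample in acetone; the other half received acetone; both were air-dried. Papers were placed in Fluon-coated 6 cm Petri dishes. Insects on each half were counted at 2 and 4 h. PR = (Nc−Nt)/(Nc+Nt)×100. Five replicates, repeated three times.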

[2] = tested on: Liposcelis bostrychophila; assay: Insecticidal activity against adult Liposcelis bostrychophila (booklice) assessed as repellent activity at 6.4 nL/cm2 after 4 hr; method in brief: as §1
Tribolium castaneum [3] = assay: Insecticidal activity against adult Tribolium castaneum (red flour beetle) assessed as repellent activity at 0.016 nL/cm2 after 2 hr
Method in brief: (§2)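 Adult T. castaneum, about 2 weeks old, reared on wheat flour plus yeast (10:1, w/w) in the dark at 28–30 °C and 70–80% RH. In Fluon-coated 9 cm dishes, half of a 9 cm filter paper received 500 μL of acetone solution and the other half received acetone, then both were air-dried. Insects on each half were counted at 2 and 4 h. Percent repellency was computed from the counts. Five replicates, three runs.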

[4] = tested on: Liposcelis bostrychophila; assay: Insecticidal activity against adult Liposcelis bostrychophila (booklice) assessed as repellent activity at 1.6 nL/cm2 after 2 hr; method in brief: as §1
Tribolium castaneum [5] = assay: Insecticidal activity against adult Tribolium castaneum (red flour beetle) assessed as repellent activity at 0.16 nL/cm2 after 2 hr; method in brief: as §2
[6] = tested on: Liposcelis bostrychophila; assay: Insecticidal activity against adult Liposcelis bostrychophila (booklice) assessed as repellent activity at 13 nL/cm2 after 2 hr; method in brief: as §1
Tribolium castaneum [7] = assay: Insecticidal activity against adult Tribolium castaneum (red flour beetle) assessed as repellent activity at 16 nL/cm2 after 4 hr; method in brief: as §2
[8] = tested on: Liposcelis bostrychophila; assay: Insecticidal activity against adult Liposcelis bostrychophila (booklice) assessed as repellent activity at 3.2 nL/cm2 after 4 hr; method in brief: as §1
Tribolium castaneum [9] = assay: Insecticidal activity against adult Tribolium castaneum (red flour beetle) assessed as repellent activity at 0.016 nL/cm2 after 4 hr; method in brief: as §2
Tribolium castaneum [10] = assay: Insecticidal activity against adult Tribolium castaneum (red flour beetle) assessed as repellent activity at 16 nL/cm2 after 2 hr; method in brief: as §2
Tribolium castaneum [11] = assay: Insecticidal activity against adult Tribolium castaneum (red flour beetle) assessed as repellent activity at 0.16 nL/cm2 after 4 hr; method in brief: as §2
Tribolium castaneum [12] = assay: Insecticidal activity against adult Tribolium castaneum (red flour beetle) assessed as repellent activity at 1.6 nL/cm2 after 4 hr; method in brief: as §2
[13] = tested on: Liposcelis bostrychophila; assay: Insecticidal activity against adult Liposcelis bostrychophila (booklice) assessed as repellent activity at 13 nL/cm2 after 4 hr; method in brief: as §1
[14] = tested on: Liposcelis bostrychophila; assay: Insecticidal activity against adult Liposcelis bostrychophila (booklice) assessed as repellent activity at 3.2 nL/cm2 after 2 hr; method in brief: as §1
[15] = tested on: Liposcelis bostrychophila; assay: Insecticidal activity against adult Liposcelis bostrychophila (booklice) assessed as repellent activity at 1.6 nL/cm2 after 4 hr; method in brief: as §1
Tribolium castaneum [16] = assay: Insecticidal activity against adult Tribolium castaneum (red flour beetle) assessed as repellent activity at 0.0016 nL/cm2 after 4 hr; method in brief: as §2
Tribolium castaneum [17] = assay: Insecticidal activity against adult Tribolium castaneum (red flour beetle) assessed as repellent activity at 1.6 nL/cm2 after 2 hr; method in brief: as §2
[18] = tested on: Liposcelis bostrychophila; assay: Insecticidal activity against adult Liposcelis bostrychophila (booklice) assessed as repellent activity at 6.4 nL/cm2 after 2 hr; method in brief: as §1
[19] = tested on: Liposcelis bostrychophila; assay: Insecticidal activity against adult Liposcelis bostrychophila (booklice) assessed as repellent activity at 26 nL/cm2 after 4 hr; method in brief: as §1
Tribolium castaneum [20] = assay: Insecticidal activity against adult Tribolium castaneum (red flour beetle) assessed as repellent activity at 0.0016 nL/cm2 after 2 hr; method in brief: as §2

C=C(C)[C@H]1CC=C(C)CC1 [D-LIMONENE]
Repellency [1]: 36%
Repellency [2]: -18%
Repellency (Tribolium castaneum [3]): -36%
Repellency [4]: -6%
Repellency (Tribolium castaneum [5]): 2%
Repellency [6]: -4%
Repellency (Tribolium castaneum [7]): -4%
Repellency [8]: -22%
Repellency (Tribolium castaneum [9]): -36%
Repellency (Tribolium castaneum [10]): 20%
Repellency (Tribolium castaneum [11]): 8%
Repellency (Tribolium castaneum [12]): -44%
Repellency [13]: 30%
Repellency [14]: -10%
Repellency [15]: -4%
Repellency (Tribolium castaneum [16]): 12%
Repellency (Tribolium castaneum [17]): -22%
Repellency [18]: -20%
Repellency [19]: 40%
Repellency (Tribolium castaneum [20]): 20%

CC(C)=CCC[C@@H](C)CCO [(+)-CITRONELLOL]
Repellency [1]: 96%
Repellency [2]: 64%
Repellency (Tribolium castaneum [3]): 44%
Repellency [4]: 28%
Repellency (Tribolium castaneum [5]): 64%
Repellency [6]: 66%
Repellency (Tribolium castaneum [7]): 96%
Repellency [8]: 44%
Repellency (Tribolium castaneum [9]): 48%
Repellency (Tribolium castaneum [10]): 88%
Repellency (Tribolium castaneum [11]): 66%
Repellency (Tribolium castaneum [12]): 75%
Repellency [13]: 76%
Repellency [14]: 52%
Repellency [15]: 32%
Repellency (Tribolium castaneum [16]): 36%
Repellency (Tribolium castaneum [17]): 82.5%
Repellency [18]: 66%
Repellency [19]: 82%
Repellency (Tribolium castaneum [20]): 40%

CC(C)=CCC[C@@H](C)CC=O [CITRONELLAL]
Repellency [1]: 36%
Repellency [2]: 6%
Repellency (Tribolium castaneum [3]): 4%
Repellency [4]: -10%
Repellency (Tribolium castaneum [5]): 10%
Repellency [6]: -10%
Repellency (Tribolium castaneum [7]): -4%
Repellency [8]: 12%
Repellency (Tribolium castaneum [9]): -16%
Repellency (Tribolium castaneum [10]): 16%
Repellency (Tribolium castaneum [11]): 6%
Repellency (Tribolium castaneum [12]): -16%
Repellency [13]: 4%
Repellency [14]: -4%
Repellency [15]: -10%
Repellency (Tribolium castaneum [16]): 0%
Repellency (Tribolium castaneum [17]): -12%
Repellency [18]: 20%
Repellency [19]: 34%
Repellency (Tribolium castaneum [20]): -20%

CCN(CC)C(=O)c1cccc(C)c1 [DIETHYLTOLUAMIDE]
Repellency [1]: 96%
Repellency [2]: 92%
Repellency (Tribolium castaneum [3]): 0%
Repellency [4]: 46%
Repellency (Tribolium castaneum [5]): 0%
Repellency [6]: 100%
Repellency (Tribolium castaneum [7]): 90%
Repellency [8]: 64%
Repellency (Tribolium castaneum [9]): -4%
Repellency (Tribolium castaneum [10]): 92%
Repellency (Tribolium castaneum [11]): -16%
Repellency (Tribolium castaneum [12]): -12%
Repellency [13]: 94%
Repellency [14]: 82%
Repellency [15]: 42%
Repellency (Tribolium castaneum [16]): -46%
Repellency (Tribolium castaneum [17]): 6%
Repellency [18]: 84%
Repellency [19]: 94%
Repellency (Tribolium castaneum [20]): -34%

CC(C)=CCC/C(C)=C/CO [GERANIOL]
Repellency [1]: 86%
Repellency [2]: 96%
Repellency (Tribolium castaneum [3]): -12%
Repellency [4]: 42%
Repellency (Tribolium castaneum [5]): 14%
Repellency [6]: 95%
Repellency (Tribolium castaneum [7]): 86%
Repellency [8]: 74%
Repellency (Tribolium castaneum [9]): -10%
Repellency (Tribolium castaneum [10]): 96%
Repellency (Tribolium castaneum [11]): 14%
Repellency (Tribolium castaneum [12]): 60%
Repellency [13]: 82.5%
Repellency [14]: 84%
Repellency [15]: 44%
Repellency (Tribolium castaneum [16]): -14%
Repellency (Tribolium castaneum [17]): 58%
Repellency [18]: 90%
Repellency [19]: 92%
Repellency (Tribolium castaneum [20]): -10%
